Source: PubChem (several laboratories)
HSF1 inhib = HSF1 inhibitors in luciferase reporter cells, primary screen, cell-based, NIH3T3, luminescence; NIH3T3-HGL HSE-luciferase, MG132-induced, luminescence 8 h; stronger effect = lower value; activity change, negative = inhibition, % at 7.5 µM (by protocol); actives 0.77% (n = 300,000); AID 2098, 2009;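 active = more than half of replicate wells show activity change below -50%, luminescence cut by over half; inconclusive = some wells, but at most half, below -50%; inactive = no replicate well below -50%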;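 also: luciferase reports HSF-1 transcriptional activity via heat shock element; 0% = median of DMSO wells and -100% = zero luminescence signal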
T cruzi inh = inhibitors of intracellular T. cruzi growth, primary screen, luminescence, NIH3T3 host cells. inhibition, % (concentration not given with the values). actives 1.4% (n = 300,000). T. cruzi beta-gal in NIH3T3, 90 h. AID 1885, 2009;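 active = mean inhibition across valid replicates above about 55%, limit read from the data; inconclusive = mean below that limit but half or more replicates reach it; inactive = mean below it, under half of replicates reach it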;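 also: signal also drops with host cell toxicity which is not excluded here; 0% = plate median of DMSO wells and 100% = zero luminescence signal; higher percent means less beta-gal luminescence so fewer parasites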
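Material: NIH/3T3 host cells with β-galactosidase reporter T. cruzi; Input: 5,000 host fibroblasts per well; Medium: DMEM, 2% fetal bovine serum; Compound: 50 nL DMSO compound solution per well; Schedule: 3 h host attachment, then at least 90 h co-culture; Detection: luminescent β-galactosidase signal after 60 min lysis.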
697 NFkB inh = inhibitors of PMA/ionomycin-induced NF-kB reporter, 697 cells, primary screen, B-cell NF-kB inhibitor project, cell-based, luminescence, uHTS; 697 B-cell NF-kB luciferase reporter, 16 h; inhibition, % at 4 µM; actives 0.33% (n = 330,000); AID 435022, 2010; in the data active = inhibition above about 35%
Jurkat NFkB inh = inhibitors of induced NF-kB luciferase reporter, primary screen, TCR NF-kB activation inhibitor project, cell-based, luminescence, uHTS; Jurkat, PMA/ionomycin-induced NF-kB luciferase reporter; inhibition, % at 4 µM; actives 0.53% (n = 330,000); AID 435003, 2010; in the data active = inhibition above about 50%
GPR7 antag = GPR7 receptor antagonists, primary screen, cell-based, fluorescence, single concentration; GPR7-expressing cells, fluorescence antagonist assay; AID 1861, 2009; actives 1.1% (n = 290,000); Neuropeptides B/W receptor type 1 (Homo sapiens), P48145; inhibition, % at 4.4 µM; in the data active = inhibition above about 16%, passing the limit was not always enough;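 also: cells stimulated with the agonist NPW; 0% = agonist with vehicle and 100% = vehicle without agonist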
Target sequence (P48145 whole entry, looked up): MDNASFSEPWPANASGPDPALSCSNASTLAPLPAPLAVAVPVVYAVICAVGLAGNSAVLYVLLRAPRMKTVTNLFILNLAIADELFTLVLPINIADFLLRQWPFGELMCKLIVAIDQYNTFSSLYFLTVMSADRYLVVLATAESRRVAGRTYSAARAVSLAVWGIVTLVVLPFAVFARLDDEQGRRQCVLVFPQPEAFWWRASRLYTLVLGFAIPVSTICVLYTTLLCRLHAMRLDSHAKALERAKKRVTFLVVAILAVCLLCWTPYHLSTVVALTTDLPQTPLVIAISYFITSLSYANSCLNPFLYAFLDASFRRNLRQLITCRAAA
HSF-1 act = HSF-1 activators, primary screen, NIH3T3-HGL cells, MG132 stress, luminescence, single point; activation, % at 9 µM; NIH3T3-HGL HSF-1 luciferase reporter, 8 h; 100% = twice DMSO control signal; AID 504408, 2011; actives 1.7% (n = 300,000);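 active = mean replicate activation of at least 50% with a set share of replicates each reaching 50%; inconclusive = only one of those two conditions met; inactive = mean below 50% and too few replicates reaching it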;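 also: 0% = median of the neutral control wells and 100% = twice that signal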
Numbers without * were called inactive; ? = inconclusive; . = not tested or not shown. Shown are actives, neighbours in structure and some others; about 4.8% of the full set was active somewhere.

SMILES | HSF1 inhib | T cruzi inh | 697 NFkB inh | Jurkat NFkB inh | GPR7 antag | HSF-1 act
CCOc1ccc(NC(=O)CCNS(=O)(=O)c2ccc3c(c2)CC(C)N3C(C)=O)cc1 (stereo not given) | -0.1 | -18.3 | 20.7 | 1.1 | -15.2 | -1.8
Cc1c(C(=S)Nc2ccccc2)cnn1-c1ccccc1 | 20.8 | -26.3 | -59.8 | -64.7 | -5.5 | 62.0*
CCN1C(=O)[C@H]2[C@@H](c3ccc(-c4ccc5c(c4)OCO5)cc3)N[C@@](Cc3ccccc3)(C(=O)OC)[C@H]2C1=O | . | . | 1.7 | 4.2 | . | .
CC(NC(=O)C1CCN(C(=O)c2cccs2)CC1)c1ccc(S(N)(=O)=O)cc1 (stereo not given) | . | . | 17.3 | -0.5 | . | .
COc1c(C)cccc1C(=O)Nc1ccc(N2CCOCC2)c(Cl)c1 | 25.0 | 6.9 | -134.8 | -111.0 | -3.3 | 60.3*
Cc1oc2c(CN3CCCC(C)C3)c(O)ccc2c(=O)c1-c1ccccc1 (stereo not given) | 0.1 | -1.5 | 5.7 | -8.2 | -9.7 | -19.0
O=C(CN1CCN(S(=O)(=O)c2cccs2)CC1)N1CCCCC1 | . | . | 12.7 | 9.5 | . | .
COc1ccc([N+](=O)[O-])cc1NC(=O)COC(=O)C1CC1 | -8.1 | 56.3* | 7.5 | -3.7 | 0.2 | -1.3
COc1ccc(S(=O)(=O)N(CC(=O)NCc2ccncc2)c2ccc(C)cc2)cc1Br | 10.0 | 11.0 | 12.9 | 6.4 | 1.5 | 26.5
N#Cc1nc(-c2cccc3ccccc23)oc1NCCN1CCCCC1 | 55.2 | 49.2 | 3.8 | -12.2 | 2.1 | 70.2*
CN(C)CCNC(=O)CN1C(=O)COc2ccc(C(C)(C)C)cc21 | -67.9* | -3.6 | 13.1 | 13.7 | 3.7 | -75.4
CC(=O)Nc1cccc(OCc2c(F)cccc2Cl)c1 | 0.9 | 3.2 | 7.0 | 1.5 | -13.8 | 6.6
CC1CCCCC1NS(=O)(=O)c1ccc(S(=O)(=O)N2CCCC2)cc1 (stereo not given) | 0.0 | -3.6 | -19.3 | -3.2 | 15.4* | 1.2
CN(Cc1nc(-c2cnccn2)no1)CC1CCN(Cc2ccccc2)CC1 | . | 15.8 | 25.1 | -0.6 | -2.7 | .
O=C(CBr)c1ccc([N+](=O)[O-])c(CS(=O)(=O)c2ccc(Cl)cc2)c1 | 53.2 | -23.7 | -19.2 | -7.8 | 16.6 | 60.5*
CCOC(=O)c1c(NC(=O)CSc2nc3ccccc3o2)sc(C)c1C | 81.4 | 0.6 | -27.1 | -36.8 | -1.8 | 144.0*
COc1ccc(CNC(=S)N/N=C(\C)c2ccc(OC)cc2)cc1 | 7.9 | -5.4 | -4.1 | -1.1 | -10.1 | -11.2
CC(=O)Nc1cccc(NC(=O)C2CC(=O)N(C3CCCCC3)C2)c1 (stereo not given) | 0.0 | -2.1 | 30.5 | 4.3 | -6.2 | 7.7
CCOC(=O)C1(C)NC(c2ccc(O)cc2)C2C(=O)N(c3ccccc3)C(=O)C21 (stereo not given) | -53.6* | -7.4 | -5.9 | 2.1 | -6.5 | -64.8
CC(=O)c1cnn(-c2c(Cl)cc(Cl)cc2Cl)c1C | -58.6* | . | -1.7 | -0.9 | -6.7 | -63.8
CCOC(=O)c1ccc(NC(=O)CNS(=O)(=O)c2ccccc2)cc1 | . | . | -3.8 | -10.8 | -10.5 | .
c1ccc(CCc2ccncc2)cc1 | 8.5 | 55.8* | -2.4 | 19.4 | 3.2 | 56.1*
CCCCN(CC)C(=S)Nc1ccc2nc(N3CCN(C)CC3)cc(C)c2c1 | -55.6* | 36.3 | -3.7 | -45.1 | -11.1 | -55.3
Cc1ccc(C(=O)N2CCN(Cc3ccccc3)CC2)cc1S(=O)(=O)N1CCOCC1 | . | . | 8.8 | 19.3 | . | .
Cc1[nH]n(C(C)(C)C)c(=O)c1Sc1ccc(Cl)cc1 | -6.7 | 61.0* | 6.6 | 11.1 | -7.1 | -2.7
SMILES | HSF1 inhib | T cruzi inh | 697 NFkB inh | Jurkat NFkB inh | GPR7 antag | HSF-1 act
CCOc1c(Cl)cc(CNCC(C)C)cc1Cl | -3.4 | 9.3 | 14.3 | 12.4 | -4.5 | -5.4
COc1ccc(/C(C)=N/NC(=S)NCc2ccco2)cc1 | 48.4 | 5.5 | -11.2 | -7.6 | -9.4 | 73.4*
CC(=O)Nc1cccc(C(=O)N/N=C/c2cccnc2)c1 | -2.1 | -3.1 | 15.0 | 10.7 | -8.0 | -1.4
CC(C)(C)N(Cc1ccccc1)C(=O)COc1cccnc1[N+](=O)[O-] | -0.6 | 15.9 | 14.6 | 3.5 | 0.8 | -10.3
COc1ccc(CN2CCCC(CO)(Cc3cccc(Cl)c3)C2)cc1OC (stereo not given) | 2.7 | 55.5* | 9.6 | 10.7 | 1.8 | 3.0
COc1ccc2[nH]c3c(c2c1)CCN1C(=O)N([C@@H](C)C(=O)NC2CCN(Cc4ccccc4)CC2)C(=O)[C@]31C | 2.7 | 64.0* | 11.3 | -4.6 | -2.4 | -0.2
O=C(/C=C/c1ccco1)N1CCN(c2ccccc2)CC1 | 11.8 | -11.4 | -3.8 | 18.5 | -4.6 | 38.1
CCN(CC)CCCNC(=O)c1oc2ccc(S(=O)(=O)N3CC(C)CC(C)C3)cc2c1C (stereo not given) | 1.3 | 56.4* | -4.5 | 0.1 | 3.7 | 6.8
O=C(COc1ncnc2cc([N+](=O)[O-])ccc12)NC(=O)NC1CCCCC1 | -1.5 | 67.0* | 15.7 | 14.4 | 1.0 | 1.0
CN(C)c1ccc(CNC(=O)c2ccc(CNc3c(N4CCCCC4)c(=O)c3=O)cc2)cc1 | 29.6 | 2.1 | -0.8 | 10.5 | -0.4 | 60.5*
CSc1nc(Cc2ccccc2)nc2ccccc12 | 0.5 | -2.9 | -16.2 | -14.3 | 5.3 | -4.8
N#Cc1cccc(NC(=O)c2ccccc2C(=O)O)c1 | -4.5 | -7.2 | 2.7 | -10.5 | -12.6 | 25.0
Cc1ccc(CN(C(=O)Cc2cccs2)C(C(=O)NC2CCCC2)c2ccncc2)cc1 (stereo not given) | -1.2 | 58.6* | 2.2 | -7.8 | -13.1 | 15.8
CC(C)CN(C(=O)c1cc([N+](=O)[O-])cc([N+](=O)[O-])c1)C1CCS(=O)(=O)C1 (stereo not given) | 0.7 | 56.7* | 14.1 | 28.5 | . | -0.1
NC(=O)c1oc2ccccc2c1NC(=O)c1ccc([N+](=O)[O-])o1 | -32.1 | 31.9 | -1.5 | 34.2 | -9.5 | -33.7
Cc1ccc(C#CC[N+](C)(C)CC#Cc2ccccc2)cc1 | -1.9 | 57.2* | -1.1 | 0.4 | -0.4 | 14.8
C/C(N)=C(/C#N)C(=O)CSc1nnc(Nc2cccc(C)c2)s1 | 29.7 | -2.7 | -37.7 | -62.8 | 1.3 | 56.0*
COC(=O)C1=C(c2ccc(OC)cc2)OC(=O)C1(C)C | -1.2 | 0.8 | 11.8 | 9.9 | -8.9 | -2.5
